Values after ≈ are worked out from the molar mass of the structure shown.
What was measured:
Format in all cases: functional
CCRF-CEM [1] = test: Tested for minimum inhibitory concentration required to reduce virus-induced cell viability by 50% on CEM cell line; conditions: Homo sapiens
CCRF-CEM [2] = test: Tested for minimum inhibitory concentration required to reduce virus-induced cytopathicity by 50% on CEM cell line infected with HIV-2 virus; conditions: Homo sapiens
CCRF-CEM [3] = test: Tested for minimum inhibitory concentration required to reduce virus-induced cytopathicity by 50% was evaluated on CEM cell line infected with HIV-1 virus; conditions: Homo sapiens
HEF [4] = test: Tested for minimum inhibitory concentration required to cause a microscopically detectable alteration of normal cell morphology by 50% on HEF cell line; conditions: Homo sapiens
How it was run: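 Human embryonic skin-muscle fibroblasts (HEF) were used. The value is the minimum concentration that causes a microscopically detectable alteration of normal cell morphology. Values are averages of at least two separate experiments.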

HEF [5] = test: Tested for minimum inhibitory concentration required to reduce […] by 50% on HEF cell line; conditions: Homo sapiens
How it was run: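 Human embryonic lung fibroblasts (HEF) were used for cell proliferation. The value is the concentration that reduces cell proliferation by 50%. Values are averages of at least two separate experiments.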

HEF [6] = test: Tested for minimum inhibitory concentration required to reduce virus-induced cytopathicity by 50% on HEF cell line infected with HSV-1 virus; conditions: Homo sapiens
How it was run: (§1)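 Human embryonic skin-muscle fibroblasts (HEF) were infected with the stated virus. The value is the concentration that reduces virus-induced cytopathicity by 50%. Values are averages of at least two separate experiments.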

HEF [7] = test: Tested for minimum inhibitory concentration required to reduce virus-induced cytopathicity by 50% on HEF cell line infected with vesicular stomatitis virus; conditions: Homo sapiens; how it was run: as §1
HEF [8] = test: Tested for minimum inhibitory concentration required to reduce virus-induced cytopathicity by 50% on HEF cell line infected with HSV-2 virus; conditions: Homo sapiens; how it was run: as §1
HEF [9] = test: Tested for minimum inhibitory concentration required to reduce virus-induced cytopathicity by 50% on HEF cell line infected with thymidine kinase-deficient herpes simplex virus type 1 (TK-HSV-1); conditions: Homo sapiens; how it was run: as §1
HEF [10] = test: Tested for minimum inhibitory concentration required to reduce virus-induced cytopathicity by 50% on HEF cell line infected with vaccinia virus; conditions: Homo sapiens; how it was run: as §1
HeLa [11] = test: Tested for minimum inhibitory concentration required to cause a microscopically detectable alteration of normal cell morphology by 50% on HeLa cell line; conditions: Homo sapiens
How it was run: (§2)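 HeLa (human epithelial), MDCK (Madin-Darby canine kidney) or Vero (African green monkey kidney) cells were scored by microscopy. The value is the minimum concentration that causes a detectable alteration of normal cell morphology. Values are averages of at least two separate experiments.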

HeLa [12] = test: Tested for minimum inhibitory concentration required to reduce virus-induced cytopathicity by 50% on HeLa cell line infected with RSV virus; conditions: Homo sapiens
How it was run: (§3)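 HeLa (human epithelial), MDCK (Madin-Darby canine kidney) or Vero (African green monkey kidney) cells were infected with the stated virus. The value is the concentration that reduces virus-induced cytopathicity by 50%. Values are averages of at least two separate experiments.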

HeLa [13] = test: Tested for minimum inhibitory concentration required to reduce virus-induced cytopathicity by 50% on HeLa cell line infected with polio 1 virus; conditions: Homo sapiens; how it was run: as §3
MDCK [14] = test: Tested for minimum inhibitory concentration required to reduce virus-induced cytopathicity by 50% on MDCK cell line infected with influenza A virus; conditions: Canis lupus familiaris; how it was run: as §3
MDCK [15] = test: Tested for minimum inhibitory concentration required to reduce virus-induced cytopathicity by 50% on MDCK cell line infected with influenza B virus; conditions: Canis lupus familiaris; how it was run: as §3
MDCK [16] = test: Tested for minimum inhibitory concentration required to cause a microscopically detectable alteration of normal cell morphology by 50% on MDCK cell line; conditions: Canis lupus familiaris; how it was run: as §2
Vero [17] = test: Tested for minimum inhibitory concentration required to cause a microscopically detectable alteration of normal cell morphology by 50% on vero cell line; conditions: Chlorocebus sabaeus; how it was run: as §2
Vero [18] = test: Tested for minimum inhibitory concentration required to reduce virus-induced cytopathicity by 50% on vero cell line infected with Reo 1 virus; conditions: Chlorocebus sabaeus; how it was run: as §3
Vero [19] = test: Tested for minimum inhibitory concentration required to reduce virus-induced cytopathicity by 50% on vero cell line infected with coxsackie B4 virus; conditions: Chlorocebus sabaeus; how it was run: as §3
Vero [20] = test: Tested for minimum inhibitory concentration required to reduce virus-induced cytopathicity by 50% on vero cell line infected with parainfluenza 3 virus; conditions: Chlorocebus sabaeus; how it was run: as §3
Vero [21] = test: Tested for minimum inhibitory concentration required to reduce virus-induced cytopathicity by 50% on vero cell line infected with semliki forest virus; conditions: Chlorocebus sabaeus; how it was run: as §3
Vero [22] = test: Tested for minimum inhibitory concentration required to reduce virus-induced cytopathicity by 50% on vero cell line infected with sindbis virus; conditions: Chlorocebus sabaeus; how it was run: as §3
Vero [23] = test: Tested for minimum inhibitory concentration required to cause a microscopically detectable alteration of normal cell morphology by 50% on Vero cell line; conditions: Chlorocebus sabaeus; how it was run: as §2
HeLa [24] = test: tested for minimum inhibitory concentration required to cause a microscopically detectable alteration of normal cell morphology by 50% on HeLa cell line; conditions: Homo sapiens; how it was run: as §2
Vero [25] = test: Tested for minimum inhibitory concentration required to reduce virus-induced cytopathicity by 50% on vero cell line infected with semliki forest; conditions: Chlorocebus sabaeus; how it was run: as §3

SMILES	MIC50 (CCRF-CEM [1]) [µg/mL]	MIC50 (CCRF-CEM [2]) [µg/mL]	MIC50 (CCRF-CEM [3]) [µg/mL]	MIC50 (HEF [4]) [µg/mL]	MIC50 (HEF [5]) [µg/mL]	MIC50 (HEF [6]) [µg/mL]	MIC50 (HEF [7]) [µg/mL]	MIC50 (HEF [8]) [µg/mL]	MIC50 (HEF [9]) [µg/mL]	MIC50 (HEF [10]) [µg/mL]	MIC50 (HeLa [11]) [µg/mL]	MIC50 (HeLa [12]) [µg/mL]	MIC50 (HeLa [13]) [µg/mL]	MIC50 (MDCK [14]) [µg/mL]	MIC50 (MDCK [15]) [µg/mL]	MIC50 (MDCK [16]) [µg/mL]	MIC50 (Vero [18]) [µg/mL]	MIC50 (Vero [19]) [µg/mL]	MIC50 (Vero [20]) [µg/mL]	MIC50 (Vero [22]) [µg/mL]	also measured
C1CNC2(C1)C1CC3CC(C1)CC2C3 (stereo unspecified)	100 (≈ 523 µM)	> 40	> 40	≥ 400	> 50	200 (≈ 1050 µM)	> 200	> 200	> 200	> 200	> 200	> 200	> 200	> 30	> 200	> 200	> 200	> 200	> 200	> 200	MIC50 (Vero [17]): ≥ 400 µg/mL; MIC50 (Vero [21]): > 200 µg/mL
NC1CC12C1CC3CC(C1)CC2C3 (stereo unspecified)	32 (≈ 180 µM)	> 8	> 8	40 (≈ 226 µM)	80 (≈ 451 µM)	> 20	> 20	> 20	> 20	> 20	40 (≈ 226 µM)	30 (≈ 169 µM)	> 20	30 (≈ 169 µM)	> 100	100 (≈ 564 µM)	> 40	> 40	> 40	> 40	MIC50 (Vero [23]): 100 µg/mL (≈ 564 µM); MIC50 (Vero [21]): > 40 µg/mL
CN(C)C1CC12C1CC3CC(C1)CC2C3 (stereo unspecified)	> 200	> 200	> 200	≥ 400	> 200	> 200	> 200	> 200	> 200	> 200	≥ 400	> 200	> 400	6 (≈ 29.2 µM)	> 100	100 (≈ 487 µM)	400 (≈ 1950 µM)	> 400	100 (≈ 487 µM)	> 400	MIC50 (Vero [17]): > 400 µg/mL; MIC50 (Vero [21]): > 400 µg/mL
CNCC1CC12C1CC3CC(C1)CC2C3 (stereo unspecified)	4 (≈ 19.5 µM)	> 8	> 8	40 (≈ 195 µM)	50 (≈ 243 µM)	> 20	> 20	> 20	> 20	> 20	40 (≈ 195 µM)	30 (≈ 146 µM)	> 20	> 20	> 20	20 (≈ 97.4 µM)	> 20	> 20	> 20	> 20	MIC50 (Vero [17]): 40 µg/mL (≈ 195 µM); MIC50 (Vero [21]): > 20 µg/mL
CN(C)CC1CC12C1CC3CC(C1)CC2C3 (stereo unspecified)	23 (≈ 105 µM)	> 40	> 40	40 (≈ 182 µM)	95 (≈ 433 µM)	> 20	> 20	> 20	> 20	> 20	100 (≈ 456 µM)	40 (≈ 182 µM)	> 70	> 40	> 100	70 (≈ 319 µM)	> 70	> 70	> 70	> 70	MIC50 (Vero [17]): 100 µg/mL (≈ 456 µM); MIC50 (Vero [21]): > 70 µg/mL
CCN1CCCC12C1CC3CC(C1)CC2C3 (stereo unspecified)	> 200	> 200	> 200	> 400	> 200	> 400	≥ 400	> 400	≥ 400	> 400	–	> 200	> 400	2.4 (≈ 10.9 µM)	> 200	> 200	> 400	> 400	> 400	> 400	MIC50 (HeLa [24]): > 400 µg/mL; MIC50 (Vero [17]): > 400 µg/mL; MIC50 (Vero [21]): > 400 µg/mL
NCC1CC12C1CC3CC(C1)CC2C3 (stereo unspecified)	14 (≈ 73.2 µM)	> 8	> 8	40 (≈ 209 µM)	28 (≈ 146 µM)	> 20	> 20	> 20	> 20	> 20	20 (≈ 105 µM)	≥ 15	> 10	0.8 (≈ 4.18 µM)	> 20	20 (≈ 105 µM)	> 20	> 20	> 20	> 20	MIC50 (Vero [17]): 40 µg/mL (≈ 209 µM); MIC50 (Vero [25]): > 20 µg/mL
CN1CCCC12C1CC3CC(C1)CC2C3 (stereo unspecified)	> 200	> 200	> 200	> 400	> 50	≥ 400	≥ 400	> 400	≥ 400	> 400	> 400	> 200	> 400	0.56 (≈ 2.73 µM)	> 200	> 200	> 400	> 400	> 400	> 400	MIC50 (Vero [17]): > 400 µg/mL; MIC50 (Vero [21]): > 400 µg/mL
CNC1CC12C1CC3CC(C1)CC2C3 (stereo unspecified)	75 (≈ 392 µM)	> 8	> 8	100 (≈ 523 µM)	90 (≈ 470 µM)	> 70	> 40	> 70	> 40	> 70	200 (≈ 1050 µM)	> 150	> 100	1.2 (≈ 6.27 µM)	> 100	100 (≈ 523 µM)	> 70	> 70	> 70	> 70	MIC50 (Vero [23]): 100 µg/mL (≈ 523 µM); MIC50 (Vero [21]): > 70 µg/mL
NC12CC3CC(CC(C3)C1)C2 [AMANTADINE]	–	–	–	–	–	–	–	–	–	–	100 (≈ 661 µM)	> 100	–	100 (≈ 661 µM)	> 200	> 100	–	–	–	–	–
NC(=O)c1ncn([C@@H]2O[C@H](CO)[C@@H](O)[C@H]2O)n1 [RIBAVIRIN]	–	–	–	> 400	–	200 (≈ 819 µM)	20 (≈ 81.9 µM)	> 400	≥ 200	70 (≈ 287 µM)	> 200	2.8 (≈ 11.5 µM)	70 (≈ 287 µM)	1.2 (≈ 4.91 µM)	4 (≈ 16.4 µM)	> 200	20 (≈ 81.9 µM)	300 (≈ 1230 µM)	70 (≈ 287 µM)	70 (≈ 287 µM)	MIC50 (Vero [17]): > 400 µg/mL; MIC50 (Vero [21]): 20 µg/mL (≈ 81.9 µM)

— ChEMBL document CHEMBL1127450, “Synthesis and antiviral activity evaluation of some aminoadamantane derivatives” (1994)
